We go through eight compounds from ChEMBL document CHEMBL4190393, “Specific Stereoisomeric Conformations Determine the Drug Potency of Cladosporin Scaffold against Malarial Parasite” (J Med Chem, 2018).

Test [1] relates to Plasmodium falciparum. The test is described as follows: Antiparasitic activity against Plasmodium falciparum 3D7 infected in human erythrocytes after 48 hrs by SYBR green-1 staining based assay. In kind it is functional, organism-based. The note with it: 3D7, 48 h.
Test [2] concerns the target Lysine--tRNA ligase (Plasmodium falciparum (isolate 3D7)) (UniProt Q8IDJ8). The test is described as follows: Binding affinity to Plasmodium falciparum KRS expressed in Escherichia coli BL21 by thermal shift assay. In short, it runs like this:
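Protein thermal shift assay with PfKRS at 2 μM in the presence of L-lysine. Binding is reported as the shift in melting temperature (ΔTm, °C) of the enzyme when the compound is added.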

The target of test [3] is T1, Lysine--tRNA ligase (Homo sapiens, UniProt Q15046). The test is described as follows: Binding affinity to human KRS expressed in Escherichia coli BL21 by thermal shift assay. In short, it runs like this: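 Protein thermal shift assay with Hs-KRS at 4 μM in the presence of L-lysine; binding read out as the shift in melting temperature (ΔTm, °C) produced by each ligand.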
Target sequence in this assay (Q15046 2-597 limits assumed): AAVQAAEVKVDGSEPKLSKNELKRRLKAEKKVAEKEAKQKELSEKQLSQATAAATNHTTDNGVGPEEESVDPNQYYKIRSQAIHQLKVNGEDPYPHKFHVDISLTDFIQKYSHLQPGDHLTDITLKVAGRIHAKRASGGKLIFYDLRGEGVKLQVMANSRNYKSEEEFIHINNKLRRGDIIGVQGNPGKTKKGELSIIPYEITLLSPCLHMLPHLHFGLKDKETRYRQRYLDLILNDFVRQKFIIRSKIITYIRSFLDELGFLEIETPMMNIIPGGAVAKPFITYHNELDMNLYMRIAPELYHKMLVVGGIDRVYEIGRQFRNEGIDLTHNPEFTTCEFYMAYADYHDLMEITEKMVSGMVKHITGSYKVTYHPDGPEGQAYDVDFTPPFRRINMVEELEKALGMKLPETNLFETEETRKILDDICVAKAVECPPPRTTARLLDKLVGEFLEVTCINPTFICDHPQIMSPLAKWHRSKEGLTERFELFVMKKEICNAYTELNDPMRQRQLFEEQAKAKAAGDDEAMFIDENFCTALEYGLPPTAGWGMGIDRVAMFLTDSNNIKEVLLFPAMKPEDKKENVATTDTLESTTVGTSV

The target in test [4] is T1, Lysine--tRNA ligase. In words: Inhibition of human KRS expressed in Escherichia coli BL21 using tRNA(Lys) as substrate after 1 hr in presence of L-lysine by AMP-GLO assay.
Target sequence in this assay (Q15046 whole entry): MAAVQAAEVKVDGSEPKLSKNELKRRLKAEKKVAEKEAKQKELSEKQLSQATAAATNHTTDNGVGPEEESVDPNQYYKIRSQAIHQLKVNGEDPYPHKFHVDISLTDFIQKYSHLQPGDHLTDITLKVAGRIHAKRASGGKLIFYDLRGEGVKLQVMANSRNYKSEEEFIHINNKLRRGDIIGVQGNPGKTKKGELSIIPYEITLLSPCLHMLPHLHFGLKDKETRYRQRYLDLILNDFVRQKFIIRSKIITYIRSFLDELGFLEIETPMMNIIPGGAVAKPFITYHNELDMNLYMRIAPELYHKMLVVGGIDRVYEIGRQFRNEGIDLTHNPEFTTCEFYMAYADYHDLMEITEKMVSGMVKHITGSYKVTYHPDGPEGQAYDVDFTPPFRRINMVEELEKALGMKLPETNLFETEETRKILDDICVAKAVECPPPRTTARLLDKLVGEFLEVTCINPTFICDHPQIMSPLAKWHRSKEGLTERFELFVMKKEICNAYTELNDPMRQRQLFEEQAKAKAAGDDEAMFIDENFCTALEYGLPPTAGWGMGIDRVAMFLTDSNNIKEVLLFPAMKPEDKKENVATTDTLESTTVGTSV
Test [5] concerns the target Lysine--tRNA ligase (Plasmodium falciparum (isolate 3D7), UniProt Q8IDJ8). The test is described as follows: Inhibition of Plasmodium falciparum KRS expressed in Escherichia coli BL21 using tRNA(Lys) as substrate after 45 mins in presence of L-lysine by AMP-GLO assay.
Test [6] is described as follows: Selectivity ratio of IC50 for human KRS to IC50 for Plasmodium falciparum KRS.

Some results are limits rather than exact numbers.

Lysine--tRNA ligase (Plasmodium falciparum (isolate 3D7)), sequence (Q8IDJ8 1-583): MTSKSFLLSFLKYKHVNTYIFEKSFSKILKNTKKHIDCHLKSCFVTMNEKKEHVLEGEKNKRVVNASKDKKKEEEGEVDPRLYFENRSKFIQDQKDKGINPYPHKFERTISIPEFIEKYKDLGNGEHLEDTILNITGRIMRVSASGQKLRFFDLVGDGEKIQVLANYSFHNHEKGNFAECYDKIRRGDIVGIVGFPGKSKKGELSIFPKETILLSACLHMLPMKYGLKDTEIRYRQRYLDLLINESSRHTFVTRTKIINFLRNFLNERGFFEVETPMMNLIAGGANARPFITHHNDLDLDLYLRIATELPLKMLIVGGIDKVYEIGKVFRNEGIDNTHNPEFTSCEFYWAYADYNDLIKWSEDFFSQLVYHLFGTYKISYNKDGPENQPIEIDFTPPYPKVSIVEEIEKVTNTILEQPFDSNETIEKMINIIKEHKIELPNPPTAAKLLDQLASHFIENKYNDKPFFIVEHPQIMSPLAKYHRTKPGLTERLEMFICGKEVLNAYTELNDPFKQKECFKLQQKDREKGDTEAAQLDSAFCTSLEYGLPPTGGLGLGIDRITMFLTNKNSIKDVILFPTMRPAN
Lysine--tRNA ligase (Plasmodium falciparum (isolate 3D7), UniProt Q8IDJ8), sequence (Q8IDJ8 whole entry): as the sequence (Q8IDJ8 1-583) above

The term EC50 denotes the concentration that produces a half-maximal response. One may read the ΔTm as the change in melting temperature against a reference sample. As a reminder, the IC50 is the concentration at which inhibition is half-maximal. For the compound `C[C@@H]1CCC[C@@H](C[C@H]2Cc3cc(O)cc(O)c3C(=O)O2)O1`, the EC50 in test [1] was determined as 1.15 µM. Further, the shift in melting temperature (ΔTm) is 13.5 °C in test [2] and 1.1 °C in test [3]. Moreover, the IC50 in test [4] is > 100 µM; in test [5], 7.25 µM.

As for `C[C@H]1CCC[C@H](C[C@@H]2Cc3cc(O)cc(O)c3C(=O)O2)O1`, in test [1], a half-maximal response (EC50) required 1.6 µM. Also, the ΔTm turned out to be 14.3 °C in test [2] and 0.5 °C in test [3]. In addition, the IC50 in test [4] is > 100 µM; in test [5] it was 4.64 µM.

Compound `C[C@@H]1CCC[C@H](C[C@H]2Cc3cc(O)cc(O)c3C(=O)O2)O1` registered an EC50 in test [1] of 0.27 µM. Further, the figures for the ΔTm in test [2] and in test [3] were 16.2 °C and 1 °C, respectively. In addition, the IC50 was > 100 µM in test [4] and 0.29 µM in test [5].

With `C[C@H]1CCC[C@H](C[C@H]2Cc3cc(O)cc(O)c3C(=O)O2)O1` [CLADOSPORIN], the EC50 in test [1] amounted to 0.04 µM. In addition, the ΔTm is 17.3 °C in test [2] and 1.3 °C in test [3]. Besides, in test [6], the Ratio IC50 was 840. In addition, the IC50 in test [4] worked out at 105 µM; in test [5], 0.12 µM.

On to `C[C@H]1CCC[C@@H](C[C@@H]2Cc3cc(O)cc(O)c3C(=O)O2)O1`, for which, in test [1], the EC50 is > 2 µM. Moreover, the ΔTm in test [2] came out at 11.4 °C; in test [3] it was 1.1 °C. Also, the figures for the IC50 in test [4] and in test [5] were > 100 µM and 29 µM, respectively.

For `C[C@@H]1CCC[C@H](C[C@@H]2Cc3cc(O)cc(O)c3C(=O)O2)O1`, the 50% effective concentration (EC50) in test [1] was > 2 µM. Moreover, the thermal shift (ΔTm) came to 11.8 °C in test [2] and 0.3 °C in test [3]. Also, the values for the half-maximal inhibitory concentration (IC50) in test [4] and in test [5] were > 100 µM and 21.3 µM, respectively.

Take `C[C@H]1CCC[C@@H](C[C@H]2Cc3cc(O)cc(O)c3C(=O)O2)O1`: a half-maximal response in test [1] (EC50) required 1.1 µM. In addition, the ΔTm in test [2] worked out at 15.6 °C; in test [3] it was 0.1 °C. The IC50 is > 100 µM in test [4] and 5.8 µM in test [5].

Consider `C[C@@H]1CCC[C@@H](C[C@@H]2Cc3cc(O)cc(O)c3C(=O)O2)O1`, for which the EC50 in test [1] is > 2 µM. The ΔTm in test [2] was 7.9 °C; in test [3] it was -0.9 °C. The IC50 in test [4] was > 100 µM; in test [5], 50 µM.
